# Data published in ChEMBL document CHEMBL4627348, “Synthesis of (1,3,4-thiadiazol-2-yl)-acrylamide derivatives as potential antitumor agents against acute leukemia cells” (Bioorg Med Chem Lett, 2020).
# Tested on: not listed separately
# Test: Cytotoxicity against HEK293T cells assessed as growth inhibition at 20 uM after 48 hrs by CCK8 assay relative to control
# Format: cell-based, HEK-293T
# Conditions: human, HEK293T cells; read-out: GI
# How it was run: (§1)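 Single-dose screen at 20 μM in RS4;11 (human ALL), HL-60 (human promyelocytic leukemia) and HEK293T (normal-cell model). Cells exposed 48 h, viability read by CCK-8, growth inhibition ratio expressed relative to control.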
row,Compound,"inhibition at 48 h, 20 µM"
1,COc1ccc(S(=O)(=O)Oc2ccccc2/C=C(\C#N)C(=O)Nc2nnc(-c3cccs3)s2)cc1,40%
2,COc1ccc(S(=O)(=O)Oc2ccccc2/C=C(\C#N)C(=O)Nc2nnc(Cc3ccc(C)cc3)s2)cc1,28%
3,Cc1ccc(S(=O)(=O)Oc2cccc(/C=C(\C#N)C(=O)Nc3nnc(-c4cccs4)s3)c2)cc1,43%
4,Cc1ccc(S(=O)(=O)Oc2cccc(/C=C(\C#N)C(=O)Nc3nnc(C)s3)c2)cc1,27%
5,COc1ccc(Cc2nnc(NC(=O)/C(C#N)=C/c3ccccc3OS(=O)(=O)c3ccc([N+](=O)[O-])cc3)s2)cc1,17%
6,COc1ccc(S(=O)(=O)Oc2ccccc2/C=C(\C#N)C(=O)Nc2nnc(Cc3cccc4ccccc34)s2)cc1,29%

# Tested on: RS4-11
# Test: Antiproliferative activity against human RS4:11 cells assessed as growth inhibition after 48 hrs by CCK-8 assay
# Format: functional, cell-based
# Conditions: RS4-11, 48 h
row,Compound,IC50
1,COc1ccc(S(=O)(=O)Oc2ccccc2/C=C(\C#N)C(=O)Nc2nnc(-c3cccs3)s2)cc1,4.75 µM
2,COc1ccc(S(=O)(=O)Oc2ccccc2/C=C(\C#N)C(=O)Nc2nnc(Cc3ccc(C)cc3)s2)cc1,1.01 µM
3,Cc1ccc(S(=O)(=O)Oc2cccc(/C=C(\C#N)C(=O)Nc3nnc(-c4cccs4)s3)c2)cc1,> 20 µM
4,Cc1ccc(S(=O)(=O)Oc2cccc(/C=C(\C#N)C(=O)Nc3nnc(C)s3)c2)cc1,> 20 µM
5,COc1ccc(Cc2nnc(NC(=O)/C(C#N)=C/c3ccccc3OS(=O)(=O)c3ccc([N+](=O)[O-])cc3)s2)cc1,3.67 µM
6,COc1ccc(S(=O)(=O)Oc2ccccc2/C=C(\C#N)C(=O)Nc2nnc(Cc3cccc4ccccc34)s2)cc1,1.36 µM

# Tested on: HL-60
# Test: Antiproliferative activity against human HL60 cells assessed as growth inhibition at 20 uM after 48 hrs by CCK-8 assay relative to control
# Format: functional
# Conditions: HL-60, 48 h, read-out: GI
# How it was run: as §1
row,Compound,inhibition of growth at 20 µM
1,COc1ccc(S(=O)(=O)Oc2ccccc2/C=C(\C#N)C(=O)Nc2nnc(-c3cccs3)s2)cc1,67%
2,COc1ccc(S(=O)(=O)Oc2ccccc2/C=C(\C#N)C(=O)Nc2nnc(Cc3ccc(C)cc3)s2)cc1,100%
3,Cc1ccc(S(=O)(=O)Oc2cccc(/C=C(\C#N)C(=O)Nc3nnc(-c4cccs4)s3)c2)cc1,62%
4,Cc1ccc(S(=O)(=O)Oc2cccc(/C=C(\C#N)C(=O)Nc3nnc(C)s3)c2)cc1,71%
5,COc1ccc(Cc2nnc(NC(=O)/C(C#N)=C/c3ccccc3OS(=O)(=O)c3ccc([N+](=O)[O-])cc3)s2)cc1,51%
6,COc1ccc(S(=O)(=O)Oc2ccccc2/C=C(\C#N)C(=O)Nc2nnc(Cc3cccc4ccccc34)s2)cc1,98%

# Tested on: HL-60
# Test: Antiproliferative activity against human HL60 cells assessed as growth inhibition after 48 hrs by CCK-8 assay
# Format: functional, cell-based
# Conditions: HL-60, 48 h
row,Compound,IC50
1,COc1ccc(S(=O)(=O)Oc2ccccc2/C=C(\C#N)C(=O)Nc2nnc(-c3cccs3)s2)cc1,5.23 µM
2,COc1ccc(S(=O)(=O)Oc2ccccc2/C=C(\C#N)C(=O)Nc2nnc(Cc3ccc(C)cc3)s2)cc1,4.08 µM
3,Cc1ccc(S(=O)(=O)Oc2cccc(/C=C(\C#N)C(=O)Nc3nnc(-c4cccs4)s3)c2)cc1,8.75 µM
4,Cc1ccc(S(=O)(=O)Oc2cccc(/C=C(\C#N)C(=O)Nc3nnc(C)s3)c2)cc1,5.78 µM
5,COc1ccc(Cc2nnc(NC(=O)/C(C#N)=C/c3ccccc3OS(=O)(=O)c3ccc([N+](=O)[O-])cc3)s2)cc1,10.9 µM
6,COc1ccc(S(=O)(=O)Oc2ccccc2/C=C(\C#N)C(=O)Nc2nnc(Cc3cccc4ccccc34)s2)cc1,4.7 µM

# Tested on: RS4-11
# Test: Antiproliferative activity against human RS4:11 cells assessed as growth inhibition at 20 uM after 48 hrs by CCK-8 assay relative to control
# Format: functional
# Conditions: RS4-11, 48 h, read-out: GI
# How it was run: as §1
row,Compound,inhibition of growth at 20 µM
1,COc1ccc(S(=O)(=O)Oc2ccccc2/C=C(\C#N)C(=O)Nc2nnc(-c3cccs3)s2)cc1,76%
2,COc1ccc(S(=O)(=O)Oc2ccccc2/C=C(\C#N)C(=O)Nc2nnc(Cc3ccc(C)cc3)s2)cc1,79%
3,Cc1ccc(S(=O)(=O)Oc2cccc(/C=C(\C#N)C(=O)Nc3nnc(-c4cccs4)s3)c2)cc1,25%
4,Cc1ccc(S(=O)(=O)Oc2cccc(/C=C(\C#N)C(=O)Nc3nnc(C)s3)c2)cc1,28%
5,COc1ccc(Cc2nnc(NC(=O)/C(C#N)=C/c3ccccc3OS(=O)(=O)c3ccc([N+](=O)[O-])cc3)s2)cc1,70%
6,COc1ccc(S(=O)(=O)Oc2ccccc2/C=C(\C#N)C(=O)Nc2nnc(Cc3cccc4ccccc34)s2)cc1,78%

# Tested on: HEK-293T
# Test: Cytotoxicity against human HEK293T cells assessed as growth inhibition after 48 hrs by CCK8 assay
# Format: cell-based
# Conditions: not given
row,Compound,IC50
1,COc1ccc(S(=O)(=O)Oc2ccccc2/C=C(\C#N)C(=O)Nc2nnc(-c3cccs3)s2)cc1,> 20 µM
2,COc1ccc(S(=O)(=O)Oc2ccccc2/C=C(\C#N)C(=O)Nc2nnc(Cc3ccc(C)cc3)s2)cc1,> 50 µM
3,Cc1ccc(S(=O)(=O)Oc2cccc(/C=C(\C#N)C(=O)Nc3nnc(-c4cccs4)s3)c2)cc1,> 20 µM
4,Cc1ccc(S(=O)(=O)Oc2cccc(/C=C(\C#N)C(=O)Nc3nnc(C)s3)c2)cc1,> 50 µM
5,COc1ccc(Cc2nnc(NC(=O)/C(C#N)=C/c3ccccc3OS(=O)(=O)c3ccc([N+](=O)[O-])cc3)s2)cc1,> 50 µM
6,COc1ccc(S(=O)(=O)Oc2ccccc2/C=C(\C#N)C(=O)Nc2nnc(Cc3cccc4ccccc34)s2)cc1,> 50 µM
